Screening data as filed in PubChem.
Compounds with a hit are over-represented: about 5.9% of the library has one in this group of screens.
T cruzi growth-1 = inhibitors of T. cruzi proliferation; AID 624255; inhibition, % at 8.34 µM; T. cruzi beta-gal in NIH3T3, GalScreen luminescence, 90 h; hit rate 5.9% among 77,000;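 active = mean inhibition above about 93%, with at least 55% of replicates each passing it, limit read from the data, passing the limit was not always enough; inconclusive = only one of those two conditions holds; inactive = neither condition holds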
Pf Dd2 growth = P. falciparum Dd2 growth inhibition. AID 1159554. hit rate 2.3% among 94,000. SYBR Green, 72 h; active compounds read low. activity change, % at 10 µM; in the data active = activity change below about -80%; inconclusive = no clear call, values can overlap the other calls
KDM4C inh = inhibitors of human demethylase GASC-1 KDM4C; GST-KDM4C 2-372, H3K9me3 peptide, LANCE TR-FRET; inhibition, % at 12.5 µM; hit rate 0.15% among 96,000;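 active = mean replicate inhibition above about 25%, with at least 55% of replicates also reaching it, limit read from the data, passing the limit was not always enough; inconclusive = only one of those two conditions met; inactive = neither condition met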
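System: N-terminal GST-fused human GASC-1 (KDM4C) fragment, residues 2-372; amount: enzyme final amount 10 nM; incubation: reaction 30 min RT, detection step 1 h RT; medium: HEPES buffer, pH 7.5, plus ascorbate; technique: LANCE TR-FRET, Eu antibody, ULight-streptavidin, EDTA, ex 340 nm, em 618/671 nm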
IDH1 mut inh = IDH1 R132H (human) inhibition; hit rate 0.18% among 70,000; AID 624101; inhibition, % at 10 µM; O75874; IDH1 R132H reductase, diaphorase/resazurin fluorescence, 60 min; in the data active = inhibition above about 34%; inconclusive = no clear call, values can overlap the other calls; inactive = below about 11%
Target sequence (O75874 whole entry R132H): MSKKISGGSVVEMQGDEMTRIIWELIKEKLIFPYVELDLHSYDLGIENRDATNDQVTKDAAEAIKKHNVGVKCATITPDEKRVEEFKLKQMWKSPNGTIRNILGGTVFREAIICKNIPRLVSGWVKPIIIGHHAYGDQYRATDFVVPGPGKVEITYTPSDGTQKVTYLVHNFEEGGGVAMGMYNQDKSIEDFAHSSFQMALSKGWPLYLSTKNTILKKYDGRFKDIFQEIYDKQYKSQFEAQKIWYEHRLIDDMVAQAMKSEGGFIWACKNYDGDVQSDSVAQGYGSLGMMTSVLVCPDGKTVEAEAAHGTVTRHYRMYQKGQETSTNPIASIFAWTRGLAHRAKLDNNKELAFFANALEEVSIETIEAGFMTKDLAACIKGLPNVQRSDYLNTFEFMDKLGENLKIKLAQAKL
T cruzi growth-2 = inhibitors of T. cruzi proliferation. shares compounds with T cruzi growth-1. T. cruzi beta-gal in NIH3T3, GalScreen luminescence, 90 h. inhibition, % at 8.35 µM. hit rate 72% among 5,600. AID 651739;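 active = mean replicate inhibition above about 95% and at least 55% of replicates individually reaching it, limit read from the data; inconclusive = only one of the two criteria is met; inactive = neither criterion is met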
T cruzi growth-3 = blocks T. cruzi growth in NIH3T3 host cells; shares compounds with T cruzi growth-1; T. cruzi beta-gal in NIH3T3, GalScreen luminescence, 90 h; inhibition, % at 2.09 µM; hit rate 21% among 5,600; AID 651740;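 active = mean inhibition above about 95%, with at least 55% of replicates also reaching it, limit read from the data; inconclusive = meets just one of the two conditions; inactive = meets neither condition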
NIH3T3 tox = kills mouse NIH/3T3 fibroblasts | shares compounds with T cruzi growth-1 | NIH/3T3 viability, CellTiter-Glo ATP luminescence, 90 h | cytotoxicity (signal decrease), % at 8.35 µM | hit rate 14% among 5,600;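 active = mean signal decrease across replicates above about 35% based on untreated-well scatter, with enough replicates individually passing, limit read from the data; inconclusive = no rule stated though some were filed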
3T3 cytotox 2 = kills mouse NIH/3T3 fibroblasts | shares compounds with T cruzi growth-1 | NIH/3T3 viability, CellTiter-Glo ATP luminescence, 90 h | inhibition, % at 24.9 µM | hit rate 56% among 5,600 | AID 651744;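 active = mean loss of cell viability signal at or above a set limit, and enough replicates individually reaching it; inconclusive = meets only the mean limit or only the replicate share; inactive = meets neither condition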
Hits are given with their value; . = inactive; ? = inconclusive; / = no result given.

SMILES | T cruzi growth-1 | Pf Dd2 growth | KDM4C inh | IDH1 mut inh | T cruzi growth-2 | T cruzi growth-3 | NIH3T3 tox | 3T3 cytotox 2
C[C@@H]1CCCCO[C@@H](CN(C)Cc2ccc(Cl)c(Cl)c2)[C@H](C)CN([C@@H](C)CO)C(=O)c2cc(NC(=O)Nc3ccc4c(c3)OCO4)ccc2O1 | . | . | . | / | / | / | / | /
CCNC(=O)[C@@H]1[C@@H](CO)[C@@H]2Cn3c(ccc(-c4ccccc4)c3=O)[C@@H]2N1Cc1ccc2c(c1)OCO2 | 101.9 | . | . | / | 100.8 | . | . | .
Cc1cccc(-c2ccc([C@@H]3[C@H](CO)N4CCCCN(Cc5cncnc5)C[C@@H]34)cc2)c1 | . | . | . | / | / | / | / | /
Cc1noc(C)c1S(=O)(=O)Nc1ccc2c(c1)CC(=O)N([C@@H](C)CO)C[C@H](C)[C@@H](CN(C)Cc1ccc(Cl)c(Cl)c1)O2 | . | . | . | . | / | / | / | /
CN1C(=O)c2cc(NC(=O)c3ccc(F)c(F)c3)ccc2OC[C@@H]2O[C@@H](CC(=O)N[C@H]3CCN(Cc4ccccc4)C3)CC[C@H]21 | 99 | / | . | / | ? | . | . | .
N#C[C@H]1[C@@H](c2ccc(C3=CCCCC3)cc2)[C@H](CO)N1S(=O)(=O)c1ccccc1 | 97 | . | . | / | 97 | . | 41 | 100
C[C@@H]1CN([C@H](C)CO)S(=O)(=O)c2ccc(C#Cc3cccnc3)cc2O[C@H]1CN(C)C | . | . | . | . | / | / | / | /
COCC(=O)Nc1ccc2c(c1)C(=O)N(C)[C@H]1CC[C@H](CC(=O)Nc3ccccc3OC)O[C@@H]1CO2 | 111.6 | . | / | / | ? | . | . | .
COc1ccc(NC(=O)N(C)C[C@H]2OCCCC[C@@H](C)Oc3ccc(N(C)C)cc3C(=O)N([C@H](C)CO)C[C@H]2C)cc1 | . | . | . | / | / | / | / | /
CC(=O)O[C@H]1C(=O)[C@@]2(C)[C@H]([C@H](OC(=O)c3ccccc3)[C@]3(O)C[C@H](OC(=O)[C@H](O)[C@@H](NC(=O)c4ccccc4)c4ccccc4)C(C)=C1C3(C)C)[C@]1(OC(C)=O)CO[C@@H]1C[C@@H]2O | / | / | / | . | / | / | / | /
C[C@H](CO)N1C[C@H](C)[C@@H](CN(C)C(=O)Nc2cccc3ccccc23)OCCCC[C@H](C)Oc2ccc(NS(=O)(=O)c3ccc(Cl)cc3)cc2C1=O | . | . | . | / | / | / | / | /
CC(C)C#Cc1ccc2c(c1)O[C@H](CN(C)Cc1ccccc1)[C@@H](C)CN([C@@H](C)CO)S2(=O)=O | 106 | . | . | . | . | 103 | . | 106
C[C@H]1CN([C@@H](C)CO)S(=O)(=O)c2ccc(C#Cc3cccc(F)c3)cc2O[C@H]1CN(C)S(=O)(=O)c1ccccc1F | 111.3 | . | . | . | 106.1 | . | . | ?
CNC[C@H]1Oc2ccc(NC(=O)Nc3cccc4ccccc34)cc2CC(=O)N([C@@H](C)CO)C[C@@H]1C | . | . | . | . | / | / | / | /
O=C(Nc1cccc(F)c1)N1CCCCN2[C@H](C1)[C@@H](c1ccc(-c3ccncc3)cc1)[C@@H]2CO | 111 | . | . | / | 111 | . | . | .
CCC(=O)Nc1ccc2c(c1)C(=O)N(C)C[C@H](OC)[C@H](C)CN[C@H](C)CO2 | . | . | . | . | / | / | / | /
CCc1csc(N2[C@H](CO)[C@H](c3ccccc3)[C@@H]2CN(C)C(=O)C2CCC2)n1 | / | . | . | / | / | / | / | /
CC(C)CC#Cc1cnc2c(c1)C(=O)N([C@H](C)CO)C[C@@H](C)[C@H](CN(C)S(=O)(=O)c1ccccc1)O2 | . | . | . | . | / | / | / | /
C[C@H]1CN([C@@H](C)CO)S(=O)(=O)c2ccc(C#CC3CC3)cc2O[C@@H]1CN(C)Cc1ccccc1 | 111 | . | . | . | 100 | . | . | 105
CC(C)CC#Cc1ccc([C@H]2[C@@H](CO)N3CCCCN(C(=O)NC4CCCC4)C[C@@H]23)cc1 | 118 | . | . | / | 110 | . | . | 104
C[C@H](CO)N1C[C@H](C)[C@H](CN(C)Cc2ccncc2)OCCCC[C@H](C)Oc2ccc(NC(=O)NC3CCCCC3)cc2C1=O | 96.7 | . | . | / | 106.5 | . | . | .
C[C@H](CO)N1C[C@H](C)[C@H](CN(C)Cc2ccc3c(c2)OCO3)OCCCC[C@H](C)Oc2ccc(NC(=O)Nc3ccccc3)cc2C1=O | 103 | . | . | . | 106 | . | . | 104
COc1ccc2c3c([nH]c2c1)[C@H](CO)N(Cc1ccccn1)CC31CCN(Cc2cccc(F)c2)CC1 | / | . | . | / | / | / | / | /
O=S(=O)(Cc1ccccc1)N1CCCCN2[C@H](C1)[C@H](c1ccc(-c3ccccc3)cc1)[C@@H]2CO | 118 | . | . | / | 105 | . | . | 104
CO[C@H]1CN(C)C(=O)c2cc(NS(=O)(=O)c3ccc(Oc4ccccc4)cc3)ccc2OC[C@@H](C)NC[C@H]1C | . | . | . | . | / | / | / | /
SMILES | T cruzi growth-1 | Pf Dd2 growth | KDM4C inh | IDH1 mut inh | T cruzi growth-2 | T cruzi growth-3 | NIH3T3 tox | 3T3 cytotox 2
C[C@@H]1CN([C@H](C)CO)C(=O)CCCn2cc(nn2)CO[C@@H]1CN(C)C(=O)Nc1ccc(C(C)(C)C)cc1 | 122 | . | . | . | 101 | . | . | .
CN(C)CC(=O)N1[C@H](C#N)[C@H](c2ccc(C#CC3CCCCC3)cc2)[C@@H]1CO | . | . | . | / | / | / | / | /
C[C@@H]1CCCCO[C@@H](CN(C)CC2CC2)[C@H](C)CN([C@@H](C)CO)C(=O)c2cc(NC(=O)Nc3ccc(F)cc3)ccc2O1 | 102.7 | . | . | . | . | . | . | .
C[C@@H]1CCCCO[C@H](CN(C)Cc2ccc(Cl)c(Cl)c2)[C@@H](C)CN([C@H](C)CO)C(=O)c2cc(NC(=O)C3CCCCC3)ccc2O1 | . | . | . | / | / | / | / | /
C[C@H](CO)N1C[C@H](C)[C@@H](CN(C)C(=O)Nc2ccc(F)cc2)OCCCC[C@H](C)Oc2ccc(NC(=O)Cc3ccccc3)cc2C1=O | 98 | . | . | / | ? | . | . | .
C[C@@H]1CN([C@@H](C)CO)C(=O)c2cccc(NC(=O)Nc3ccc(C(F)(F)F)cc3)c2O[C@H]1CN(C)Cc1ccc(Cl)c(Cl)c1 | 130 | . | . | . | 102 | 116 | 39 | 89
COc1ccc(S(=O)(=O)N[C@@H]2CC[C@@H](CCNC(=O)Cc3ccccn3)O[C@H]2CO)cc1 | . | . | . | . | / | / | / | /
CCC(=O)N(C)C[C@@H]1Oc2cc(C#CCN(C)C)ccc2S(=O)(=O)N([C@@H](C)CO)C[C@H]1C | 101.7 | . | . | . | 102.4 | . | . | .
